Assay results taken from ChEMBL document CHEMBL1129971, “Cyclic HIV-1 protease inhibitors derived from mannitol: synthesis, inhibitory potencies, and computational predictions of binding affinities” (J Med Chem, 1997).

Key:
[1] = molecular target: T1, Human immunodeficiency virus type 1 protease (Human immunodeficiency virus 1, UniProt Q72874); assay: Binding affinity against HIV-1 protease
Summary of the method: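 Ki from the activity of 20 nM HIV-1 protease across a matrix of substrate (HIV substrate III at 10, 20, 50 and 100 µM) and at least three inhibitor levels: roughly the estimated Ki and 2–4 times it. Tight-binding rate equation fitted by nonlinear regression. Buffer and read-out as in the spectrophotometric cleavage assay.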

[2] = molecular target: T1, Human immunodeficiency virus type 1 protease; assay: Inhibition concentration against HIV-1 protease
Summary of the method: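 Purified HIV-1 protease (30 nM) added after 5 min preincubation of 60.8 µM chromophoric HIV substrate III with inhibitor (DMSO, final below 2.5%). Buffer: 50 mM each glycine, sodium acetate, MES and Tris-HCl, 1.0 M NaCl, 1 mM EDTA, 1 mM DTT, pH 5.5, 37 °C. Cleavage rate from absorbance change at 300 nm. IC50 from activity versus log inhibitor concentration.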

[3] = molecular target: Human immunodeficiency virus type 1 protease (Human immunodeficiency virus 1) (UniProt Q72874); details: 10 uM

Q: Which Ki [1] does the source give for O=C1N(Cc2ccc(CO)cc2)[C@H](COc2ccccc2)[C@H](O)[C@@H](O)[C@@H](COc2ccccc2)N1Cc1ccc(CO)cc1 here?
A: 0.23 nM

Q: What about the IC50 [2] of the same compound?
A: 10 nM

Q: With O=C1N(Cc2ccccc2)[C@H](COc2ccccc2)[C@H](O)[C@@H](O)[C@@H](COc2ccccc2)N1Cc1ccccc1 as the compound, how does the IC50 [2] read?
A: 80 nM

Q: What does the source list for O=C1N(Cc2ccccc2)[C@H](CCc2ccccc2)[C@H](O)[C@@H](O)[C@@H](CCc2ccccc2)N1Cc1ccccc1?
A: Ki [1]: 214 nM; IC50 [2]: 4000 nM

Q: How did the Ki [1] turn out when O=S1(=O)N(Cc2ccccc2)[C@H](CCc2ccccc2)[C@H](O)[C@@H](O)[C@@H](CCc2ccccc2)N1Cc1ccccc1 was run?
A: 14.7 nM

Q: And the IC50 [2]?
A: 200 nM

Q: Which inhibition [3] does the source give for O=C1N(Cc2ccccc2)[C@@H](COc2ccccc2)[C@H](O)[C@@H](O)[C@H](COc2ccccc2)N1Cc1ccccc1 here?
A: 10%

Q: For O=C1N(Cc2ccccc2)[C@@H](COc2ccccc2)[C@@H](O)[C@H](O)[C@H](COc2ccccc2)N1Cc1ccccc1, which inhibition [3] is on record?
A: 15%

Q: How did the Ki [1] turn out when O=C1N(Cc2ccccc2)[C@H](CCCc2ccccc2)[C@H](O)[C@@H](O)[C@@H](CCCc2ccccc2)N1Cc1ccccc1 was run?
A: 570 nM

Q: What about the IC50 [2] of the same compound?
A: 10000 nM

Q: How did the IC50 [2] turn out when O=S1(=O)N(Cc2ccccc2)[C@H](COc2ccccc2)[C@H](O)[C@@H](O)[C@@H](COc2ccccc2)N1Cc1ccccc1 was run?
A: 200 nM

Q: Which inhibition [3] does the source give for O=C1N(Cc2ccccc2)[C@H](COc2ccccc2)[C@@H](O)[C@H](O)[C@@H](COc2ccccc2)N1Cc1ccccc1 here?
A: 0%

Q: With COC(=O)c1ccc(CN2C(=O)N(Cc3ccc(C(=O)OC)cc3)[C@H](COc3ccccc3)[C@H](O)[C@@H](O)[C@H]2COc2ccccc2)cc1 as the compound, how does the IC50 [2] read?
A: 8000 nM

Q: With O=C1N(Cc2ccc(CO)cc2)[C@H](Cc2ccccc2)[C@H](O)[C@@H](O)[C@@H](Cc2ccccc2)N1Cc1ccc(CO)cc1 [DMP-323] as the compound, how does the IC50 [2] read?
A: 15 nM
